In data set [1] the target is T1, Death-associated protein kinase 1 (Homo sapiens, UniProt P53355). The data set is described as follows: Inhibition of DAPK1 in HEK293 tau-BiFC cells assessed as reduction in forskolin-induced tau aggregation at 16 uM after 48 hrs by Hoechst staining based HCS analysis relative to control. It is filed as cell-based. The method, boiled down: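 HEK293 tau-BiFC cells were given forskolin (30 μM) and compound in a 5-dose series (1, 2, 4, 8, 16 μM) for 48 h. BiFC fluorescence was quantified and a cellular IC50 was derived from the series.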
Target sequence in this assay (P53355 whole entry, looked up): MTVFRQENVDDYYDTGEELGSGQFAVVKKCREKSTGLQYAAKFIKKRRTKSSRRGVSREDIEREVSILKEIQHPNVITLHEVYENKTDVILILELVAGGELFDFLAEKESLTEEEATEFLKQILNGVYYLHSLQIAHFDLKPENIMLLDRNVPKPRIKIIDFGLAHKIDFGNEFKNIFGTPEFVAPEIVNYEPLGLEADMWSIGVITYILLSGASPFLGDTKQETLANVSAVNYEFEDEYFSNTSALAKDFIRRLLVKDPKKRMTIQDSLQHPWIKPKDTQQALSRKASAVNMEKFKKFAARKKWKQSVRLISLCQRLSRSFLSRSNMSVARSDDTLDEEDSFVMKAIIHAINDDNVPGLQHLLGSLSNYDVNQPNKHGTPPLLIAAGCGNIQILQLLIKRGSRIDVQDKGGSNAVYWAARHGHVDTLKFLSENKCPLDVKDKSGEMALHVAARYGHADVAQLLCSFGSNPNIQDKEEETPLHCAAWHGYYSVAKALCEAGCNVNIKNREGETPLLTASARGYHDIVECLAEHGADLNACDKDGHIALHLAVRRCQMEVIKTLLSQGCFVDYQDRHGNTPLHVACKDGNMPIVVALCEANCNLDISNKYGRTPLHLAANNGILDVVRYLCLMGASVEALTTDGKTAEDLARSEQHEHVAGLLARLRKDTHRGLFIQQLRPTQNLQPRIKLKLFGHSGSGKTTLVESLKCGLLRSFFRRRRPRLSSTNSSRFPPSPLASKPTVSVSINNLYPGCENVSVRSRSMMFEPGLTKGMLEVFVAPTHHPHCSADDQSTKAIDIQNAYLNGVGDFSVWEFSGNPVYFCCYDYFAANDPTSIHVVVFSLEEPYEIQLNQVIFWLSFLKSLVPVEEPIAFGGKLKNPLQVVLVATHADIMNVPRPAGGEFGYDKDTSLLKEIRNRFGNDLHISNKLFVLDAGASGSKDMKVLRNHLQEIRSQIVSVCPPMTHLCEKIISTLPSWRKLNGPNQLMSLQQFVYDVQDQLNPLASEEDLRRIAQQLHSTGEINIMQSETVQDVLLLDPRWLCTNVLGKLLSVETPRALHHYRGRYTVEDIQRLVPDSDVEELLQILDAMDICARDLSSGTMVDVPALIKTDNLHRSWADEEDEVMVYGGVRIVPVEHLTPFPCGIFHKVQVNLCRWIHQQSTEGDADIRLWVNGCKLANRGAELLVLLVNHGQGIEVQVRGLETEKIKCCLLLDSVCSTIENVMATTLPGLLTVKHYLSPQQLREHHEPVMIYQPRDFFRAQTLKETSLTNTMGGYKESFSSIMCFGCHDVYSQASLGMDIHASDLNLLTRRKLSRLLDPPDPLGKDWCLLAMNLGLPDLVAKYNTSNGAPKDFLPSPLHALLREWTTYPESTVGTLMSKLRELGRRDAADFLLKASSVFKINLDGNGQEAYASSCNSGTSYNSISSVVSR

The target in data set [2] is T1, Death-associated protein kinase 1. Briefly: Inhibition of human DAPK1 (1 to 363 residues) using KKLNRTLSFAEPG as substrate after 120 mins in presence of 10 uM [gamma-33P]-ATP by filtration method. The method, boiled down: (§1)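 Radiometric HotSpot assay with direct measurement of phosphorylated substrate at 10 μM ATP. IC50 was taken from a duplicate 10-dose series, 3-fold dilutions starting at 20 μM, reported as mean.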
Target sequence in this assay (P53355 whole entry): as the sequence (P53355 whole entry, looked up) above

Data set [3] shares this target. The data set is described as follows: Inhibition of DAPK1 in HEK293 tau-BiFC cells assessed as reduction in forskolin-induced tau aggregation at 50 uM after 48 hrs by Hoechst staining based HCS analysis. It is filed as cell-based. The method, boiled down:
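HEK293 cells expressing tau-BiFC were exposed to compounds at 50, 10 and 1 μM with forskolin (30 μM) as the tau aggregation activator for 48 h. BiFC fluorescence intensity was quantified as the read-out. Data are mean ± SD.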
Target sequence in this assay (P53355 whole entry, looked up): as above

The target in data set [4] is Macrophage colony-stimulating factor 1 receptor (Homo sapiens, UniProt P07333). The data set is described as follows: Inhibition of human CSF1R using poly[Glu:Tyr] (4:1) as substrate after 120 mins in presence of 10 uM [gamma-33P]-ATP by filtration method. The method, boiled down:
as §1

The target of data set [5] is Calcium/calmodulin-dependent protein kinase type II subunit alpha (Homo sapiens) (UniProt Q9UQM7). The data set is described as follows: Inhibition of human CAMK2a at 10 uM using KKALRRQETVDAL as substrate after 120 mins [gamma-33P]-ATP by filtration method. The method, boiled down: (§2)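 Radiometric kinase selectivity panel of 47 kinases, with compound at 10 μM. Data are means ± SD of two independent experiments.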

In data set [6] the target is Proto-oncogene tyrosine-protein kinase Src (Homo sapiens) (UniProt P12931). The data set is described as follows: Inhibition of human c-SRC at 10 uM using poly[Glu:Tyr] (4:1) as substrate after 120 mins [gamma-33P]-ATP by filtration method. The method, boiled down:
as §2

Data set [7] addresses Tyrosine-protein kinase Lck (Homo sapiens) (UniProt P06239). Briefly: Inhibition of human LCK at 10 uM using poly[Glu:Tyr] (4:1) as substrate after 120 mins [gamma-33P]-ATP by filtration method. The method, boiled down:
as §2

Data set [8] concerns the target Voltage-gated inwardly rectifying potassium channel KCNH2 (Homo sapiens, UniProt Q12809). Briefly: Inhibition of red tracer binding to human ERG expressed in membranes preincubated for 10 to 15 mins followed by tracer addition measured after 3 hrs by fluorescence polarization assay.
Data set [9] can be described thus: Effective permeability of the compound at 12.5 uM after 4 hrs by PAMPA. It is filed as ADME. Conditions: read-out: Peff. The method, boiled down:
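BBB-PAMPA lipid membrane permeability was measured as effective permeability Pe (10^-6 cm/sec), with compound tested at 12.5 μM. Results are means ± SD of three independent experiments.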
For orientation: In PAMPA a lipid-coated filter parts donor from acceptor wells.

pIC50: −log10 of the molar value. Activity calls are given as the source filed them. The calls are words filed in the database; no cut-off is given here.

Sequence of Tyrosine-protein kinase Lck (Homo sapiens) (P06239 2-509 limits assumed): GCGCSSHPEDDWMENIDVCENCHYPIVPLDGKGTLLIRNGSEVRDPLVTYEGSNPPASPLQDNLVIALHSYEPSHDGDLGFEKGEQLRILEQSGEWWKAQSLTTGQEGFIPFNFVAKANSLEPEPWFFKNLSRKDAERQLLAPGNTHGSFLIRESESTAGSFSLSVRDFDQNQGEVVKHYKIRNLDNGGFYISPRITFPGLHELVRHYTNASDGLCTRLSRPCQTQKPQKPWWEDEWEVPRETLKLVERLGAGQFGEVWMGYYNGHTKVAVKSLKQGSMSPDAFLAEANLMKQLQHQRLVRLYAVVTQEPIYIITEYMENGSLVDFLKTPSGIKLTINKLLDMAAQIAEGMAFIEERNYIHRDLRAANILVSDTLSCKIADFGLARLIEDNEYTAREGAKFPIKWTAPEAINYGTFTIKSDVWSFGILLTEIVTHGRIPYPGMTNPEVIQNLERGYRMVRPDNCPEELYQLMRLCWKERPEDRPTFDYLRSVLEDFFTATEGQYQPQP
Sequence of Proto-oncogene tyrosine-protein kinase Src (Homo sapiens) (P12931 2-536 limits assumed): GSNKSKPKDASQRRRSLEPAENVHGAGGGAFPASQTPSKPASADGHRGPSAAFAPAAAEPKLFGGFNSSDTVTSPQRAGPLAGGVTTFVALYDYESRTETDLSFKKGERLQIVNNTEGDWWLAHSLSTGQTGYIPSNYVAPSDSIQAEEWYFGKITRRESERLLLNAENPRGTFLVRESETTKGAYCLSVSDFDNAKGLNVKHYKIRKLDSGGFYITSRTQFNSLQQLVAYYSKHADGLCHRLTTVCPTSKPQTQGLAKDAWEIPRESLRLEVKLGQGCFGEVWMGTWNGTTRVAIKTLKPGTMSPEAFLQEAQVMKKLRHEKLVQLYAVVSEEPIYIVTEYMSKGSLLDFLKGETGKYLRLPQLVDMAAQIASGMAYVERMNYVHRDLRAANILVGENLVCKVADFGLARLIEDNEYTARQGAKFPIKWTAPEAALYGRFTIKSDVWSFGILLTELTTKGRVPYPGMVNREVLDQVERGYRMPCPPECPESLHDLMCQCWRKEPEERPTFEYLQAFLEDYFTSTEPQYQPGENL
Sequence of Macrophage colony-stimulating factor 1 receptor (P07333 whole entry): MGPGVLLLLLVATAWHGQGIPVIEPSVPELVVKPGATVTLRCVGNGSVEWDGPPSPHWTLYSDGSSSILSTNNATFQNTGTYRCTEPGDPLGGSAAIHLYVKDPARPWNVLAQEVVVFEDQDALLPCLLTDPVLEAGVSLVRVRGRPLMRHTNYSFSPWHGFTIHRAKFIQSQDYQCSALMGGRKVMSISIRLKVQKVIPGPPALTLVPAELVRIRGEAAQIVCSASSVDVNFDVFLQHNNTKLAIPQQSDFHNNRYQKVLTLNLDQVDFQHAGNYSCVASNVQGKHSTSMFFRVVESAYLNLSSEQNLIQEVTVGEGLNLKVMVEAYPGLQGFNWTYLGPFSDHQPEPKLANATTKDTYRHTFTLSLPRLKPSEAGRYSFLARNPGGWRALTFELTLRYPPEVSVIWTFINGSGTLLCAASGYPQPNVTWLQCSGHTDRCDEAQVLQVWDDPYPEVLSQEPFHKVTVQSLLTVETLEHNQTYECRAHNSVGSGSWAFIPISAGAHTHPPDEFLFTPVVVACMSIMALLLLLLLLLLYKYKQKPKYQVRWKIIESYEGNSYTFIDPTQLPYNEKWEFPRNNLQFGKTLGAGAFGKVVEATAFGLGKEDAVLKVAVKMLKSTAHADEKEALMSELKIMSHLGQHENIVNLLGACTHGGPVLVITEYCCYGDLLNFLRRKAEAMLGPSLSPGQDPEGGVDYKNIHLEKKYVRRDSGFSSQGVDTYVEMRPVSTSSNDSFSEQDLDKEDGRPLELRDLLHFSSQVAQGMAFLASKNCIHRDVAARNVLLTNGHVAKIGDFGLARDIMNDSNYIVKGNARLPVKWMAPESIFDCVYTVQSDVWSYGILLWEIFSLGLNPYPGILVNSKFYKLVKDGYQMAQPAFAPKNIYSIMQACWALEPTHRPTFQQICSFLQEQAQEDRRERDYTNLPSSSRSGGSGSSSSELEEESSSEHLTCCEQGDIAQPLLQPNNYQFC
Sequence of Calcium/calmodulin-dependent protein kinase type II subunit alpha (Homo sapiens) (Q9UQM7 whole entry): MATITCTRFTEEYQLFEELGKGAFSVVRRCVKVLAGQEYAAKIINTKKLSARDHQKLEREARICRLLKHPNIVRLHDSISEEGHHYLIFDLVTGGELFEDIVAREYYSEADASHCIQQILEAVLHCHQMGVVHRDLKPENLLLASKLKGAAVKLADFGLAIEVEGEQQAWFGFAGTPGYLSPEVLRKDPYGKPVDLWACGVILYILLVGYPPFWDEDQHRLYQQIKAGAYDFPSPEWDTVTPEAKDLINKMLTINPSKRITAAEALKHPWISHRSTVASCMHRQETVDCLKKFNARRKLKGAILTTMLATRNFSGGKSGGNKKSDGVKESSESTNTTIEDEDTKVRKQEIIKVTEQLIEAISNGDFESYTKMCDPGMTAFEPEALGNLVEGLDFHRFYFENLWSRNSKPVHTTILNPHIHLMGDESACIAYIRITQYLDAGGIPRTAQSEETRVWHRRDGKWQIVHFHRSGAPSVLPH

Regarding `COc1ccc(Oc2nc(Nc3ccc(N4CCOCC4)nc3)ncc2NC(=O)c2cc(OC)cc(OC)c2)cc1`, the inhibition in data set [1] was 100%. Besides, the pIC50 was 5.90 in [2], 6.82 in data set [4] and 4.77 in [8]. Besides, the inhibition result in data set [3], in data set [6] and in data set [7] was “Active” throughout. The inhibition result in [5] is “inactive”. In addition, the Papp at 4 h, 12.5 µM in data set [9] was 57 ×10⁻⁶ cm/s.

The term inhibition denotes how much of the control response was suppressed. A word on the pIC50: it is −log10 of the IC50, conventionally taken in molar units.

(Values after ChEMBL document CHEMBL4382221, “First-in-class DAPK1/CSF1R dual inhibitors: Discovery of 3,5-dimethoxy-N-(4-(4-methoxyphenoxy)-2-((6-morpholinopyridin-3-yl)amino)pyrimidin-5-yl)benzamide as a potential anti-tauopathies agent” (Eur J Med Chem, 2019).)
